Laboratory results published in ChEMBL document CHEMBL1146459, “Production of biologically active taxoids by a callus culture of Taxus cuspidata” (2004).

How the values were obtained:
Format in all cases: functional, A2780 ADR
[1] = Reversal of multidrug resistance in human 2780AD cells assessed as [3H]vincristine accumulation at 10 ug/mL after 2 hrs relative to verapamil
[2] = Reversal of multidrug resistance in human 2780AD cells assessed as [3H]vincristine accumulation at 0.1 ug/mL after 2 hrs relative to verapamil
[3] = Reversal of multidrug resistance in human 2780AD cells assessed as [3H]vincristine accumulation at 1 ug/mL after 2 hrs relative to verapamil
[4] = Reversal of multidrug resistance in human 2780AD cells assessed as [3H]vincristine accumulation at 0.1 ug/mL after 2 hrs relative to control
Outline: (§1)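 Multidrug-resistant human ovarian cancer 2780AD cells were exposed to taxoids at 0.1, 1 or 10 µg/mL. Radiolabelled vincristine accumulated in the cells was measured as dpm/well, using means of triplicate determinations. Results are expressed as % of vincristine accumulated relative to the control experiment. They were also scored on a seven-level index according to the range of relative accumulation.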

[5] = Reversal of multidrug resistance in human 2780AD cells assessed as [3H]vincristine accumulation at 1 ug/mL after 2 hrs relative to control; outline: as §1
[6] = Reversal of multidrug resistance in human 2780AD cells assessed as [3H]vincristine accumulation at 10 ug/mL after 2 hrs relative to control; outline: as §1

Row | SMILES | Activity [1] | Activity [2] | Activity [3] | Activity [4] | Activity [5] | Activity [6]
1 | C=C1[C@@H](OC(C)=O)CC[C@@]2(C)C[C@H](OC(C)=O)C3=C(C)C[C@H](OC(C)=O)[C@@H]([C@@H](OC(C)=O)[C@H]12)C3(C)C [TAXUYUNNANINE C] | 78% | 91% | 97% | 105% | 155% | 244%
2 | COc1ccc(CCN(C)CCCC(C#N)(c2ccc(OC)c(OC)c2)C(C)C)cc1OC (configuration not stated) [VERAPAMIL] |  |  |  | 117% | 207% | 531%
3 | C=C1[C@@H](OC(C)=O)CC[C@@]2(C)C[C@H](OC(C)=O)C3=C(C)C[C@H](OC(=O)C(C)C(C)O)[C@@H]([C@@H](OC(C)=O)[C@H]12)C3(C)C (some centres not stated) [YUNNANXANE] | 75% | 97% | 94% | 112% | 150% | 234%
4 | C=C1[C@@H](OC(C)=O)CC[C@@]2(C)C[C@H](OC(C)=O)C3=C(C)C[C@H](OC(=O)CC)[C@@H]([C@@H](OC(C)=O)[C@H]12)C3(C)C | 145% | 102% | 134% | 119% | 295% | 770%
5 | C=C1[C@@H](OC(C)=O)CC[C@@]2(C)C[C@H](OC(C)=O)C3=C(C)C[C@H](OC(=O)C(C)C)[C@@H]([C@@H](OC(C)=O)[C@H]12)C3(C)C | 98% | 82% | 95% | 96% | 195% | 522%
